# TbMetRS inhib – Trypanosoma brucei MetRS inhibition. purified T. brucei MetRS, ATP depletion, Kinase-Glo luminescence. inhibition, % at 11.9 µM. actives 0.4% (n = 360,000);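 active means inhibition above a per-plate cutoff of the control wells' mean inhibition plus 3 SD, cut at about 5.5% in these data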
#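 Material – parasite MetRS enzyme · Medium – HEPES-MgCl2-KCl buffer plus DTT, spermine, BSA, pyrophosphatase · Reagent – ATP, methionine and E. coli bulk tRNA substrates · Times – 15 min enzyme-compound preincubation, 2 h reaction, 10 min detection, 25 °C · Measured by – luminescence of leftover ATP · Evaluation – percent inhibition relative to median high and low control wells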
# p47phox inh – p47phox (human) inhibition; actives 0.53% (n = 220,000); AID 1274; P14598; p47phox/p22phox peptide binding, fluorescence polarization, 2 h; inhibition, % at 24.7 µM
# p97 inhibitor – inhibitors of human p97 ATPase; P55072; recombinant p97 ATPase, Kinase-Glo ATP luminescence, 3 h; inhibition, % at 8 µM; actives 0.42% (n = 220,000); in the data active means inhibition above about 15%
# SUMO HTRF inh – blocks human SUMOylation mediated by UBC9; P63279; HTRF SUMOylation assay, SAE1/SAE2 + UBC9, in vitro; inhibition, % at 35 µM; actives 0.36% (n = 290,000); AID 2006; in the data active means inhibition above about 50%, passing the limit was not always enough
# Target sequence (P63279 whole entry, looked up): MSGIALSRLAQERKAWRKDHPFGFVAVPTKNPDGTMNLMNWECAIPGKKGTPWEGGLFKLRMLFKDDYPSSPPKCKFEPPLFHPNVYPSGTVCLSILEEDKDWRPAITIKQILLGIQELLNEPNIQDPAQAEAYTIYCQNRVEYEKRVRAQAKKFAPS
# 14-3-3 Bad PPI – disrupts binding of bovine 14-3-3 zeta to phospho-Bad peptide. TR-FRET 14-3-3zeta/Dy647-pBad peptide displacement, 1 h. inhibition, % at 21.7 µM. actives 0.71% (n = 220,000);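 active means inhibition above about 70%, limit read from the data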
# Target sequence (P63103 whole entry, looked up): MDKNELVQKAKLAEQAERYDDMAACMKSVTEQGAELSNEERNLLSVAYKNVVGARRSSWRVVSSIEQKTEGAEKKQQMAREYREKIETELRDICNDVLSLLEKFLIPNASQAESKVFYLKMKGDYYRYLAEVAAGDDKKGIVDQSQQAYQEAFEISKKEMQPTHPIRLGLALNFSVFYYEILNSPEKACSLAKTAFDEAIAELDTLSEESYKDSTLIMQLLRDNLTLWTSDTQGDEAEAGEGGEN
# eIF4E-4G inh – eIF4E/eIF4G interaction inhibition in translation initiation; P63073+Q04637; TR-FRET eIF4E-eIF4GI(517-606) binding, 2 h; inhibition, % at 21.7 µM; actives 0.37% (n = 220,000); AID 782
# Numbers stand for hits; – = inactive; · = no result shown; [ ] = another dose, or the depositor's remark. Most compounds without a hit are left out; they make up all but 1.6% or so of the library.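 How the source made its calls, unless noted: active means inhibition above about 30% (limit read from the data); inactive means the rest.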
SMILES,TbMetRS inhib,p47phox inh,p97 inhibitor,SUMO HTRF inh,14-3-3 Bad PPI,eIF4E-4G inh
CC(=O)c1ccc(NC(=O)c2ccc3nc(-c4ccco4)c(-c4ccco4)nc3c2)cc1,–,–,–,92,–,47[fluorescence artefact?]
COC1=CC(=O)OC(c2ccccc2C(F)(F)F)C1 (centres undefined),–,·,·,·,·,·
Cc1ccc(CNc2ccc([N+](=O)[O-])cc2C(N)=O)cc1,–,·,·,·,·,·
Nc1nc(C2C(=O)CCCC2=O)cs1,–,–,–,–,71,–
CCC(C)NC(=O)CSc1nc2cc3c(cc2c(=O)n1Cc1ccco1)OCO3 (centres undefined),–,30,–,–,–,–
O=C(NCc1cccnc1)Nc1ccc(F)cc1F,–,–,–,–,87.4,–
Cc1nc(COC(=O)c2cc(O)c3ccccc3c2O)cs1,–,49,–,–,–,–
CCOC(=O)C(=O)NNc1ccc(F)cc1,–,–,–,–,–,30.6
CC(C)CCOc1ccc(C(=O)NN2C(=O)NC3(CCCCC3)C2=O)cc1,–,·,·,·,·,·
COc1ccccc1C1=NOC(C)(c2nnc(Cc3ccccc3)o2)C1 (centres undefined),–,·,·,·,·,·
CSc1ccccc1NC(=O)CN(C)Cc1cccc(Cl)c1,–,–,–,–,72,–
CCOc1ccc(-c2onc(C(F)(F)F)c2-c2cscn2)c(O)c1,–,–,29,–,–,–
Cn1c(-c2ccccc2)c(CCO)c2ccccc21,–,–,–,–,–,–
CCOc1cc2c(C#N)c(N(CC)CC)nc(N)c2c(N)n1,–,·,·,·,·,·
COc1ccc(NC(=O)c2sc(=O)n(Cc3ccccc3C#N)c2C)cc1OC,–,·,·,·,·,·
C(#CCN1CCOCC1)COCCOC(c1ccccc1)c1ccccc1,–,–,–,–,–,–
CCOc1cc2c(C#N)c(N3CCOCC3)nc(N)c2c(N)n1,–,–,·,97,–,–
COc1ccc(C(=O)C(c2ccccc2)N2CCOCC2)cc1 (centres undefined),–,–,–,–,71,–
COc1ccccc1NC(=S)NC1CC2CCC1C2 (centres undefined),–,–,–,–,–,–
CC(C)(C)OC(=O)Nc1ccccc1-n1nnnc1C(C(=O)c1ccc(F)cc1)N1CCN(c2ccccn2)CC1 (centres undefined),–,·,·,·,·,·
COc1cccc(C(c2nnnn2Cc2ccc(F)cc2)N2CCC(C(N)=O)CC2)c1OC (centres undefined),–,–,–,–,77,–
Cn1c(NC(=O)CCc2ccccc2)cc(=O)n(C)c1=O,–,–,–,–,–,–
O=S(=O)(Nc1cc(S(=O)(=O)N2CCOCC2)ccc1NCC1CCCO1)c1ccc(F)cc1 (centres undefined),–,·,·,·,·,·
C#CCOCCOCCOCCNc1nc(N2CCN(C(=O)Cn3cc(CCCN=C(N)N)nn3)CC2)nc(N2CCN(C(=O)[C@H]([C@@H](C)CC)n3cc(CCCN=C(N)N)nn3)CC2)n1,·,–,–,–,86.1,–
CCSc1nnc(-c2ccccc2N)c(=O)[nH]1,–,–,–,–,–,–
SMILES,TbMetRS inhib,p47phox inh,p97 inhibitor,SUMO HTRF inh,14-3-3 Bad PPI,eIF4E-4G inh
COc1ccc(/C=N/Nc2nc(-c3cccnc3)nc3ccccc23)c(OC)c1,–,–,–,–,70.3,–
O=C(O)C(CO)(c1ccccc1)c1ccccc1,–,·,·,–,·,·
CCc1ccc(NC(=O)C2CCCN(S(=O)(=O)c3cccnc3)C2)cc1 (centres undefined),–,·,·,–,·,·
CSc1nnc2c3cc(C)ccc3n(Cc3ccccc3)c2n1,–,–,–,–,88[fluorescence artefact?],–
O=C(CCn1[nH]c(=O)c2ccccc2c1=O)NCCO,–,–,–,–,–,35
COC(=O)C[C@H]1C=C[C@H](NC(=O)c2ccccn2)[C@@H](CO)O1,–,·,·,·,·,·
O=S1(=O)CC(N2CC=CC2)CN1Cc1cn(Cc2cccc(C(F)(F)F)c2)nn1 (centres undefined),–,·,·,·,·,·
CC(=O)Nc1ccc(S(=O)(=O)N2CCN(Cc3ccccn3)CC2)cc1,–,–,–,–,71,–
CCOc1ccc(N2C(=O)c3ccc(C(=O)OCC(=O)N(CC)C4CCS(=O)(=O)C4)cc3C2=O)cc1 (centres undefined),–,44,–,54,–,–
O=C(CN(c1ccc(F)cc1)S(=O)(=O)c1ccccc1)NCCSC1CCCCC1,–,–,–,–,–,–
COc1ccc(C(c2nnnn2Cc2cccs2)N2CCN(c3ccccc3F)CC2)cc1OC (centres undefined),–,–,–,–,82.6,–
CCc1ccccc1OCCCCN1CCCC1,–,–,–,–,–,–
O=C(OCC(=O)N(CCc1ccccc1)Cc1ccccc1)c1cccc(S(=O)(=O)N2CCOCC2)c1,–,·,·,·,·,·
Cc1cccc(-n2cnc(C(=O)NC3CCCCCC3)c2)n1,–,–,–,–,–,30
CCCCn1c(N)c(N(CCOC)C(=O)c2ccc(-n3c(C)ccc3C)cc2)c(=O)[nH]c1=O,–,·,·,·,·,·
CCCCCCCCN1CC(Cc2cc3ccccc3c3ccccc23)N(c2ccccc2)c2ccccc2C1=O (centres undefined),–,·,·,·,·,·
CCC1=NN2C(=N)/C(=C\c3cccn3-c3cccc(Cl)c3)C(=O)N=C2S1,–,–,–,–,–,–
NC(=O)CSc1nc2scc(-c3ccco3)c2c(=O)n1-c1ccccc1,–,–,15,–,–,–
CCOc1ccc(Cn2c3ccc(OC)cc3c3nc4ccccc4nc32)cc1,–,44,–,–,–,–
O=c1cc(O)n(C2CCCCCC2)c(=O)[nH]1,–,·,·,–,·,·
COc1cc2oc(-c3ccc(O)cc3)cc(=O)c2c(O)c1OC,–,41,·,–,–,58
Cc1cccc(N2CC(O)(c3cccs3)[N+]3=C2CCCCC3)c1 (centres undefined),–,–,–,–,83,–

# Screens deposited in PubChem BioAssay by several laboratories.
